MC4R barr agon: activates human MC4R beta-arrestin recruitment; P32245; U2OS MC4R beta-arrestin complementation, luminescence; percent of melanotan II response, DMSO zero; activation, % at 8.9 µM; actives 0.98% (n = 360,000); AID 540308;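 active = activation above a per-plate cutoff, the mean activation of sample wells on that plate plus 3 SD, cut at about 8% in these data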
NTR1 ag: agonists of human neurotensin receptor NTR1; activation, % at 20 µM; AID 493036; actives 0.17% (n = 330,000); P30989; NTR1-U2OS beta-arrestin-GFP spot imaging, agonist mode;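 active = activation at or above 40% of the spot to cytoplasm intensity ratio, with at least 20 cells analyzed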
Target sequence (P30989 whole entry, looked up): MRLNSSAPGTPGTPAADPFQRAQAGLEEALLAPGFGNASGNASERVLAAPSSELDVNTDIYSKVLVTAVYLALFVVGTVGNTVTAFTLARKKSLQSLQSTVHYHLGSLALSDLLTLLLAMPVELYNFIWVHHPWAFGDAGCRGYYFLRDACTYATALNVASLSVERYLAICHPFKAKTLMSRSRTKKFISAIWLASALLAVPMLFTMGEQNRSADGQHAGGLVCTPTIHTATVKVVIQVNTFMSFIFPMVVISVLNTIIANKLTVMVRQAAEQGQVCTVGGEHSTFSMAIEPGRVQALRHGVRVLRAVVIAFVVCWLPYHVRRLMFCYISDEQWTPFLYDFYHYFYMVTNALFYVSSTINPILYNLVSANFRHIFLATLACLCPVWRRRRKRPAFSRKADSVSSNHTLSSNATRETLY
MC4R antag cAMP: human MC4R antagonism in cAMP assay; MC4R-expressing cells, MTII-stimulated cAMP, LANCE TR-FRET; AID 540295; inhibition, % at 6.5 µM; actives 0.48% (n = 360,000);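 active = inhibition above its plate's cutoff, the mean of tested wells on that plate plus 3 SD, cut at about 29% in these data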
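Material: human MC4R-expressing U2OS cells. Probe or stimulus: Melanotan II challenge. Dosing: 6.5 µM single dose. Times: 30-min compound, 1-h challenge, 1-h detection, room temperature. Technique: TR-FRET with Eu-cAMP and labeled anti-cAMP, 671 nm. Replication: singlicate.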
Bfl-1 A1 inh: inhibitors of the anti-apoptotic protein A1, read as caspase activation; actives 0.066% (n = 330,000); caspase activation, % (test concentration not listed); MEF A1-2A-BIM cells, Caspase-Glo 3/7 luminescence, 3 h; percent of clofoctol response, vehicle zero;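 active = over half of replicate activation scores above 10%, or exactly half above 10 with the replicate mean above 10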
sPLA2-III inh: Blocks human group III sPLA2 activity. Q9NZ20. QFRET BODIPY PC-A2 liposome hydrolysis, fluorescence. inhibition, % at 12.2 µM. actives 0.56% (n = 370,000). AID 743126;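 active = inhibition above mean plus 3 SD of compounds lying within the high and low control bounds, cut at about 19% in these data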
Exocytosis inh: lytic granule exocytosis inhibition | AID 651702 | inhibition, % at 10 µM | TALL-104 LAMP-1 surface exposure, flow cytometry; cells stimulated with thapsigargin and PMA | actives 0.66% (n = 360,000);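 active = inhibition above about 55%, limit read from the data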
Exocytosis CP01: lytic granule exocytosis inhibition; TALL-104 cells, LAMP-1 externalization, flow cytometry; stimulated with PMA plus thapsigargin; actives 11% (n = 1,500); inhibition, % at 10 µM; shares compounds with Exocytosis inh; in the data active = inhibition above about 60%
Of the large screens only hits and unclear results are named; the others gave an inactive call (follow-up assays come after a bar, where shown). Only some compounds are listed: those with a hit (about 2.5% of all), similar ones and a draw of the others.

COc1cccc(C2C(C(=O)Nc3nc4ccccc4s3)=C(C)NC3=C2C(=O)CC(C)(C)C3)c1OC (stereo unspecified)	none
CCOC(=O)N1CCN(C(=O)c2ccccc2N(Cc2ccccc2)S(=O)(=O)c2ccccc2)CC1	Exocytosis inh 79 | Exocytosis CP01 inactive
Cc1cc(C)n(CCc2nc(-c3ccc(C)o3)cs2)n1	Exocytosis inh 68.2 | Exocytosis CP01 inactive
COc1ccccc1CCC[C@H](CCS(=O)(=O)C(C)C)CC1CCCCC1	none (no result: MC4R barr agon, NTR1 ag, MC4R antag cAMP, Bfl-1 A1 inh, Exocytosis inh)
CCCc1cn(-c2ccc3c(c2)[C@]2(CC(=O)N(C)C2c2ccccc2)C(=O)N3CC(C)C)nn1 (stereo partly specified)	none (no result: MC4R barr agon, NTR1 ag, MC4R antag cAMP, Bfl-1 A1 inh, Exocytosis inh)
O=C(NC(=Nc1nc2ccccc2o1)NC(=O)c1ccccc1)c1ccccc1	none
CN(C(=O)c1ccc(OC2CCN(S(=O)(=O)N(C)C)CC2)cc1)C1CCCCC1	Exocytosis inh 64.0 | Exocytosis CP01 inactive
COc1ccc(NC(=O)c2cc(-c3cc(F)ccc3OC)n[nH]2)c(OC)c1	none (no result: NTR1 ag, Bfl-1 A1 inh)
O=C(Cc1ccccc1)c1ccc2c(c1)OCCO2	none
CCOc1ccc(Cn2nnc(C(=O)Nc3cc(OC)cc(OC)c3)c2N)cc1	none
CCc1nc2ccc(C(=O)Nc3cc(-c4ccccc4)ccc3OC)cn2c1N(CC)CCN(C)C	Exocytosis inh 59.5 (no result: NTR1 ag, Bfl-1 A1 inh) | Exocytosis CP01 inactive
c1ccc2[nH]c(Cn3nnc4ccccc43)nc2c1	Exocytosis inh 59.1 | Exocytosis CP01 inactive
CCc1ccc(-c2c(C)sc(NC(C)=O)c2C(N)=O)cc1	none
CCOc1cc(/C=C2/SC(=S)NC2=O)ccc1OC(=O)c1ccco1	none
O=C(NCCc1ccc(Cl)cc1)C1=CC=CN2CCS(=O)(=O)N=C12	none
c1ccc(-c2cc3nc(NCC4CC4)nc(NCC4CCCCC4)c3s2)cc1	Exocytosis inh 57.0 (no result: NTR1 ag, Bfl-1 A1 inh) | Exocytosis CP01 inactive
CSc1ccc(CN2CCCC(N3CCN(c4ccccc4)CC3)C2)cc1 (stereo unspecified)	Exocytosis inh 67.4 | Exocytosis CP01 inactive
O=C1c2cccn2CC2Cc3ccccc3N12 (stereo unspecified)	none (no result: MC4R barr agon, NTR1 ag, MC4R antag cAMP, Bfl-1 A1 inh, Exocytosis inh)
O=C(c1cc(S(=O)(=O)N2CCOCC2)c(Cl)cc1Cl)N1CCN(S(=O)(=O)c2cccc(F)c2)CC1	Exocytosis inh 55.5 | Exocytosis CP01 inactive
Cc1ccc(S(=O)(=O)N2[C@@H](c3ccc(Cl)cc3)C(C(=O)O)=CC[C@H]2c2cccc(Cl)c2)cc1	none
COc1ccccc1C1CCN(Cc2cccc3ccccc23)CC1	Exocytosis inh 59.7 | Exocytosis CP01 inactive
COc1ccc(C(=O)NCCN(C)C)c2nc3ccccc3cc12	Exocytosis inh 73.2 (no result: NTR1 ag, Bfl-1 A1 inh) | Exocytosis CP01 inactive
Cc1nn(C)c2nc(-c3cccs3)cc(C(F)(F)F)c12	none
C[C@@H]1CNCCN1c1ccc(N2CCN(Cc3ccccc3)[C@@H](C)C2)c(C#N)c1	none (no result: MC4R barr agon, NTR1 ag, MC4R antag cAMP, Bfl-1 A1 inh, Exocytosis inh)
CC(COc1ccc([N+](=O)[O-])cc1Cl)CN1CCC(C(O)(c2ccccc2)c2ccccc2)CC1 (stereo unspecified)	none (no result: MC4R barr agon, NTR1 ag, MC4R antag cAMP, Bfl-1 A1 inh, Exocytosis inh)
CCOc1ccc2nc(N(CCCN(C)C)C(=O)c3ccc(S(=O)(=O)N4CCc5ccccc5C4)cc3)sc2c1	Exocytosis inh 67.7 | Exocytosis CP01 83.5
COc1ccc(C(=O)Nc2ccc3c(c2)OCCO3)cc1Br	none
Cc1oc2c(c1C(=O)O)C(=O)c1ccccc1C2=O	none
O=C(CCN1CCc2ccccc2CC1)c1ccc2c(c1)OCCO2	Exocytosis inh 100.8 | Exocytosis CP01 78.1
O=C(NCc1ccncc1)C(=O)Nc1nc(C23CC4CC(CC(C4)C2)C3)cs1	Exocytosis inh 77 | Exocytosis CP01 inactive
Cc1c(C(=O)N(Cc2ccc(Cl)cc2)C2CCS(=O)(=O)C2)oc2ccccc12 (stereo unspecified)	Exocytosis inh 74 | Exocytosis CP01 inactive
COc1ccc(CN(C)CC2CCCN(CCc3ccc(F)cc3)C2)c(OC)c1OC (stereo unspecified)	Exocytosis inh 70.0 | Exocytosis CP01 inactive
OC(c1ccccc1)(c1ccccc1)C1CCN(CCCOc2ccc3c(c2)CCCC3)CC1	Exocytosis inh 62.0 (no result: MC4R barr agon, NTR1 ag, MC4R antag cAMP, Bfl-1 A1 inh) | Exocytosis CP01 inactive
COc1ccc2nc(N(CCN(C)C)C(=O)c3ccc4ncsc4c3)sc2c1	Exocytosis inh 75.1 (no result: NTR1 ag, Bfl-1 A1 inh) | Exocytosis CP01 inactive
c1ccc(OCCOCCN2CCN(C(c3ccccc3)c3ccccc3)CC2)cc1	Exocytosis inh 59.0 | Exocytosis CP01 inactive
Cc1ccc(Br)cc1S(=O)(=O)N1CCN(c2ccccc2)CC1	Exocytosis inh 66.3 | Exocytosis CP01 inactive
CN1C(=O)S/C(=C\c2ccccc2OCc2ccc(C(=O)O)cc2)C1=O	none
NCCc1c(-c2ccccc2)n(-c2ccccc2)c2ccccc12	Exocytosis inh 90.6 (no result: Bfl-1 A1 inh) | Exocytosis CP01 69.8
c1ccc(COc2ccc(-c3cc4nc(NCCCn5ccnc5)ccn4n3)cc2)cc1	Exocytosis inh 72.1 (no result: NTR1 ag, Bfl-1 A1 inh) | Exocytosis CP01 99.1
COC(=O)[C@H](Cc1c[nH]c2ccccc12)NC(=O)CCCc1c[nH]c2ccccc12	Exocytosis inh 74.2 | Exocytosis CP01 inactive
N=c1n(CCN2CCCCC2)c2ccccc2n1CC(=O)c1ccc(Cl)c(Cl)c1	Exocytosis inh 83.0 | Exocytosis CP01 inactive
CCOC(=O)c1ccc(-c2ccc(/C=N/NC(=O)CN(c3ccccc3Cl)S(C)(=O)=O)o2)cc1	none
COc1ccc(NC(=O)c2cccc3c2C(=O)N(C2CCCCC2)C3)cc1	none
O=C(CN1C(=O)c2ccccc2C1=O)NCCOc1ccccc1	none
Cc1ccnc(NC(=S)N2CCN(c3cccc(C(F)(F)F)c3)CC2)c1	none
Cc1ccc2nc(-c3ccc(NC(=O)CNC4CC4)cc3)sc2c1	Exocytosis inh 74.2 (no result: NTR1 ag, Bfl-1 A1 inh) | Exocytosis CP01 inactive
COc1cc(NC(=O)c2c(-c3ccccc3Cl)noc2C)c2ncccc2c1	Exocytosis inh 82.2 | Exocytosis CP01 inactive
O=C(O)Cn1c(=O)n(Cc2ccccc2)c2ccccc21	Exocytosis inh 58 | Exocytosis CP01 inactive
CC(=O)CCc1oc2c([N+](=O)[O-])cccc2c1-c1ccc(C)o1	Exocytosis inh 71.6 | Exocytosis CP01 inactive
COc1ccc2[nH]c3c(N4CCc5ccccc5C4)ncnc3c2c1	Exocytosis inh 99.4 | Exocytosis CP01 101.7
COCCCNC(=O)c1ccccc1N(Cc1ccccc1)S(=O)(=O)c1ccccc1	Exocytosis inh 69 | Exocytosis CP01 inactive
Cc1ccc(S(=O)(=O)N2CCOCC2)cc1NC(=O)CN1CCC(Cc2ccccc2)CC1	Exocytosis inh 71.4 | Exocytosis CP01 inactive

Screening results as filed in PubChem.
